Results published in ChEMBL document CHEMBL3244072, “Synthesis and antiviral and enzymatic studies of certain 3-deazaguanines and their imidazolecarboxamide precursors” (J Med Chem, 1978).
Active and inactive are the calls of the source. No cut-off for these calls is given here.

Key:
[1] = system: KB; test: Antiviral activity against Adenovirus type 3 infected in human KB cells assessed as inhibition of virus-induced cytopathic effect after 72 hrs relative to control; type: functional, cell-based; settings: Human adenovirus 3
Summary of the method: (§1)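 Cell monolayers (18-24 h) infected with 320 CCID50 of virus; compound added within 15 min at half-log dilutions from 1000 to 1 μg/mL. After 72 h at 37 °C, CPE and cytotoxicity scored microscopically (0-4). Virus rating = sum of (control CPE − treated CPE) over drug levels, halved at any level showing toxicity.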

[2] = system: Human alphaherpesvirus 1; test: Antiviral activity against HSV1 infected in human KB cells assessed as inhibition of virus-induced cytopathic effect after 72 hrs relative to control; type: functional, organism-based; summary of the method: as §1
[3] = system: Human respirovirus 3; test: Antiviral activity against Parainfluenza virus 3 infected in human KB cells assessed as inhibition of virus-induced cytopathic effect after 72 hrs relative to control; type: functional, organism-based; summary of the method: as §1
[4] = system: KB; test: Antiviral activity against Rhinovirus type 13 infected in human KB cells assessed as inhibition of virus-induced cytopathic effect after 72 hrs relative to control; type: functional, cell-based; settings: Human rhinovirus A13; summary of the method: as §1
[5] = system: Mus musculus; test: Toxicity in Influenza B virus Lee infected Swiss-Webster mouse assessed as mortality at 100 mg/kg, po qd for 9 days; type: organism-based; set-up: dose 100 mg/kg, route oral; settings: in vivo, 216 h
[6] = system: Mus musculus; test: Toxicity in Influenza B virus Lee infected Swiss-Webster mouse assessed as mortality at 50 mg/kg, po qd for 9 days; type: organism-based; set-up: dose 50 mg/kg, route oral; settings: in vivo, 216 h
[7] = system: Mus musculus; test: Toxicity in Influenza B virus Lee infected Swiss-Webster mouse assessed as mortality at 12.5 mg/kg, po qd for 9 days; type: organism-based; set-up: dose 12.5 mg/kg, route oral; settings: in vivo, 216 h
[8] = system: Influenza B virus; test: Antiviral activity against Influenza B virus Lee infected in Swiss-Webster mouse assessed as host mean survival days at 100 mg/kg, po qd for 9 days; type: functional, B/Lee/1940
[9] = system: Influenza B virus; test: Antiviral activity against Influenza B virus Lee infected in Swiss-Webster mouse assessed as host mean survival days at 50 mg/kg, po qd for 9 days; type: functional, B/Lee/1940
[10] = system: Influenza B virus; test: Antiviral activity against Influenza B virus Lee infected in Swiss-Webster mouse assessed as host mean survival days at 12.5 mg/kg, po qd for 9 days; type: functional, B/Lee/1940
[11] = system: Influenza B virus; test: Antiviral activity against Influenza B virus Lee infected in Swiss-Webster mouse assessed as host mean survival days at 3.1 mg/kg, po qd for 9 days; type: functional, B/Lee/1940
[12] = system: Ehrlich; test: Inhibition of adenine nucleotide biosynthesis in mouse EAC assessed as [14C]hypoxanthine incorporation at 1 mM after 60 mins by TLC analysis; type: functional; settings: 1 h
Summary of the method: (§2)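 Ehrlich ascites tumor cells (about 6 × 10^6 cells/mL) preincubated 20 min at 37 °C with or without 1 mM compound. [14C]hypoxanthine (55 μCi/μmol) then added to 0.1 mM final for 60 min. Label in adenine or guanine nucleotides of the acid-soluble fraction measured by TLC; inhibition calculated against untreated cells.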

[13] = system: Ehrlich; test: Inhibition of guanine nucleotide biosynthesis in mouse EAC assessed as [14C]hypoxanthine incorporation at 1 mM after 60 mins by TLC analysis; type: functional; settings: 1 h; summary of the method: as §2
[14] = system: Candida albicans; test: Antimicrobial activity against Candida albicans at 0.4 umol/mL by broth microdilution method; type: functional, organism-based
Summary of the method: (§3)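 Broth dilution in defined medium against clinical isolates of each organism.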

[15] = system: Epidermophyton floccosum; test: Antimicrobial activity against Epidermophyton floccosum at 0.4 umol/mL by broth microdilution method; type: functional, organism-based; summary of the method: as §3
[16] = system: Microsporum canis; test: Antimicrobial activity against Microsporum canis at 0.4 umol/mL by broth microdilution method; type: functional, organism-based; summary of the method: as §3
[17] = system: Pseudomonas aeruginosa; test: Antimicrobial activity against Pseudomonas aeruginosa at 0.4 umol/mL by broth microdilution method; type: functional, organism-based; summary of the method: as §3
[18] = system: Staphylococcus aureus; test: Antimicrobial activity against Staphylococcus aureus at 0.4 umol/mL by broth microdilution method; type: functional, organism-based; summary of the method: as §3
[19] = system: Trichophyton mentagrophytes; test: Antimicrobial activity against Trichophyton mentagrophytes at 0.4 umol/mL by broth microdilution method; type: functional, organism-based; summary of the method: as §3

SMILES: N#CCc1[nH]cnc1C(N)=O
- Activity [1]: Active
- Activity [2]: Active
- Activity [3]: Active
- Activity [4]: Active
- Activity [5]: Non-toxic
- Activity [6]: Non-toxic
- Activity [7]: Non-toxic
- Time [8]: 0.118 days
- Time [9]: >0.3 days
- Time [10]: >0.3 days
- Time [11]: 0.23 days
- inhibition at 1000 µM [12]: 8%
- inhibition at 1000 µM [13]: 39%
- Activity [14]: inactive
- Activity [15]: inactive
- Activity [16]: inactive
- Activity [17]: inactive
- Activity [18]: inactive
- Activity [19]: inactive
